Measurements from different studies.
Protocols differ between the studies behind these lines. pIC50: −log10 of the molar value.
Cell line: HL-60
Read-out: cell growth or viability

| Compound | assay | setting | pIC50 |
| --- | --- | --- | --- |
| O=c1cc(OCc2cc(-c3ccccc3)no2)c2ccccc2o1 | MTS | 72 h | < 4.00 |
| COc1cc([C@@H]2c3cc4c(cc3[C@@H](O[C@@H]3O[C@@H]5CO[C@@H](C)O[C@H]5[C@H](O)[C@H]3O)[C@H]3COC(=O)[C@H]23)OCO4)cc(OC)c1O | XTT | 75 h | 5.91 |
| COc1ccc(Nc2ncnc3c2ncn3Cc2ccc(C(=O)NO)cc2)cc1 | MTT | 72 h | 5.70 |
| O=C(CSc1nc2ccccc2s1)N/N=C/c1ccc(OCC(=O)Nc2cccc(Br)c2)cc1 | MTS | 72 h | < 4.00 |
| O=c1cc(OCc2cc(-c3ccc(C(F)(F)F)cc3)no2)c2ccccc2o1 | MTS | 72 h | < 4.00 |
| COc1cc([C@@H]2c3cc4c(cc3[C@@H](O[C@@H]3O[C@@H]5CO[C@@H](C)O[C@H]5[C@H](O)[C@H]3O)[C@H]3COC(=O)[C@H]23)OCO4)cc(OC)c1O | MTS | 72 h | 6.52 |
| O=C(NO)c1ccc(Cn2cnc3c(Nc4cccc([N+](=O)[O-])c4)ncnc32)cc1 | MTT | 72 h | 5.73 |
| O=C(CSc1nc2ccccc2s1)N/N=C/c1ccc(OCC(=O)Nc2ccc(Br)cc2)cc1 | MTS | 72 h | < 4.00 |
| c1ccc(-c2cc(CNc3cccc4cccnc34)on2)nc1 | MTS | 72 h | 4.19 |
| Nc1cccc2c1C(=O)N(C1CCC(=O)NC1=O)C2=O (stereo not drawn) | CCK-8 | 7 days | < 5.00 |
| FC(F)(F)c1cc(OCc2cc(-c3ccccc3)no2)c2ccccc2n1 | MTS | 72 h | < 4.00 |
| O=C(NO)c1ccc(Cn2cnc3c(Nc4ccc(Br)cc4F)ncnc32)cc1 | MTT | 72 h | 5.22 |
